An excerpt weighted towards active compounds, which were near 2.3% of everything screened.
TAAR1 ag: agonists of human TAAR1; Q96RJ0; 0.99% of 360,000 active; CHO RD-HGA16 TAAR1, Fluo-8 calcium fluorescence; vehicle wells 0%, saturating PEA agonist 100%; activation, % at 3 µM;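 active = activation above the mean activation of all test compounds in the run plus 3 SD, cut at about 38% in these data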
Target sequence (Q96RJ0 whole entry, looked up): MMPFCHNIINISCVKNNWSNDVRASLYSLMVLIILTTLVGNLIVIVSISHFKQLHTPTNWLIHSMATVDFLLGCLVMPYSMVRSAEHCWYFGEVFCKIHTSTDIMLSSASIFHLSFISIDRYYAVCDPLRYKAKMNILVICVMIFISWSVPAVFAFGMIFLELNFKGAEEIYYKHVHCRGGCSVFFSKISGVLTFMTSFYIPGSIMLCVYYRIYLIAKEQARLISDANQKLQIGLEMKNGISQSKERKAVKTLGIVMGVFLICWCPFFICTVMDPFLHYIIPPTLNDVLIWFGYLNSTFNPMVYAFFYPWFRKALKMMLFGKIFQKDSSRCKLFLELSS
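Assay system: CHO-derived RD-HGA16 cells with stable Gα16 and human TAAR1; timing: 17-24 h seeding, 75 min 37 °C dye, 30 min RT; read-out: % activation from peak over basal fluorescence ratio, DMSO-to-PEA scaled; measured by: kinetic Fluo-8 calcium fluorescence; benchmarks: low control DMSO, high control PEA (EC100); doses: 3 µM single concentration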
TAAR1 antag: human TAAR1 antagonism; Q96RJ0; CHO RD-HGA16 TAAR1, Fluo-8 calcium fluorescence, antagonist; inhibition, % at 3 µM; 1.5% of 360,000 active;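 active = inhibition above a per-plate cutoff, the mean inhibition of test compounds on that plate plus 3 SD, cut at about 49% in these data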;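 note: 0% = DMSO plus EC80 beta-PEA response and 100% = DMSO alone without agonist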
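Assay system: CHO-derived RD-HGA16 cells stably expressing human TAAR1 plus Gα16. Timing: 140 s kinetic read after compound, 140 s after agonist. Technique: kinetic Fluo-8 calcium fluorescence measurement. Measure: % inhibition of agonist calcium response.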
OXTR ag: human OXTR agonism; AID 2435; 0.32% of 320,000 active; CHO-OTR cells, Fluo-8 calcium fluorescence; normalized: DMSO 0%, oxytocin 100%; P30559; activation, % at 3 µM;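 active = activation above the mean of all tested compounds plus 3 SD, cutoff set per screening run, cut at about 20% in these data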;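 note: peak over basal fluorescence ratio from a 100 s FLIPR kinetic read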
Target sequence (P30559 whole entry, looked up): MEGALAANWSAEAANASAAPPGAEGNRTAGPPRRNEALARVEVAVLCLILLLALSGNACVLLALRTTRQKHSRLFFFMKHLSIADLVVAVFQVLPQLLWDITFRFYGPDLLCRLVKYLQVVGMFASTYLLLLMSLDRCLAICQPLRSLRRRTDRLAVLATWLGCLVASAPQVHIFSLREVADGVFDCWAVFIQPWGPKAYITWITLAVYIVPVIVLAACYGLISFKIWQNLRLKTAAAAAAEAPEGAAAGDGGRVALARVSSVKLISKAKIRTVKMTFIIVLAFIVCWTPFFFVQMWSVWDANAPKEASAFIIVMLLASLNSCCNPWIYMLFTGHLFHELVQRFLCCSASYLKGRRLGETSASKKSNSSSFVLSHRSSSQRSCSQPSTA
V1R ag counter: V1a receptor agonism, counter-screen for OXTR agonists | P37288 | CHO-V1R cells, Fluo-8 calcium fluorescence, agonist mode; 0% DMSO, 100% 3 nM vasopressin | activation, % at 3 µM | 0.25% of 320,000 active;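 active = activation above the mean activation of all tested compounds plus 3 SD, per screening run, cut at about 20% in these data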;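 note: signal is peak over basal fluorescence ratio across a 100 second FLIPR read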
OXTR potentiator: human OXTR potentiation; CHO-OTR cells, Fluo-8 calcium fluorescence, potentiator mode; 0% = oxytocin EC15, 100% = EC100; P30559; activation, % at 3 µM; 0.061% of 320,000 active; AID 2445;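 active = activation above that plate's cutoff, the mean activation of tested compounds plus 3 SD, cut at about 6.6% in these data, passing the limit was not always enough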;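 note: 100% uses oxytocin at 75 nM as the full agonist control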
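Dosing: Single dose, 3.0 µM nominal final compound concentration | Material: Human OTR in CHO cells | Technique: Kinetic Fluo-8 calcium fluorescence | Benchmarks: EC15 oxytocin alone as 0%, 75 nM oxytocin as 100% | Probe or stimulus: Oxytocin at about EC15, sub-maximal agonist stimulus | Incubation: Compound 6 min at room temperature before oxytocin, 100 s read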
TAAR1 nonsel count: counter-screen for TAAR1 antagonists: nonselective antagonists; shares compounds with TAAR1 antag; counterscreen cell line, calcium fluorescence, antagonist mode; inhibition, % at 3 µM; 77% of 2,400 active; in the data active = inhibition above about 22%;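 note: CHO-Ga16 host cells stimulated with ATP at an EC80 level; 0% = agonist EC80 plus vehicle and 100% = vehicle without agonist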
TAAR1 antag conf: confirmation of human TAAR1 antagonists | shares compounds with TAAR1 antag | TAAR1-expressing cells, fluorescence antagonist read-out | inhibition, % at 3 µM | 40% of 2,400 active | AID 651785; in the data active = inhibition above about 49%;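 note: CHO-Ga16 host cells challenged with agonist PEA near its EC80; 0% = agonist at EC80 plus vehicle and 100% = vehicle with no agonist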
Ga16 nonsel ag: nonselective Ga16 agonist in TAAR1 antagonist counter-screen. shares compounds with TAAR1 antag. Ga16-expressing cells, calcium fluorescence, agonist counterscreen. activation, % at 3 µM. 18% of 2,400 active. AID 651953; in the data active = activation above about 12%;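 note: 0% = vehicle wells and 100% = saturating stimulus response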
TAAR1 ag counter: activates human TAAR1 in antagonist counter-screen. 2% of 2,400 active. activation, % at 3 µM. shares compounds with TAAR1 antag. hTAAR1 cell line, fluorescence activation, agonist mode. AID 651955; in the data active = activation above about 37%;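 note: CHO cells stably expressing TAAR1 with calcium dye readout; 0% = DMSO vehicle and 100% = full agonist response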
* hit, by the source's call.

Results for CN(C)c1ccc(-c2[nH][nH]c(=O)c2NC(=O)c2ccc3ccccc3n2)cc1 ?
TAAR1 ag: 0.2; TAAR1 antag: -10.3

What do the screens show for `CCOc1ccccc1N(C)C(=O)CCS(=O)(=O)c1ccc2c(c1)NC(=O)C(C)S2` (stereo unspecified)?
TAAR1 ag: 6.0; TAAR1 antag: 15.4; OXTR ag: 4.4; V1R ag counter: 4.0; OXTR potentiator: -5.0

What do the screens show for `COc1ccc(C(=O)Nc2nc(CC(=O)NCc3ccc(F)cc3)cs2)cc1`?
TAAR1 ag: 15.8; TAAR1 antag: 71.7*; OXTR ag: 4.2; V1R ag counter: 7.6; OXTR potentiator: -11.7; TAAR1 nonsel count: 48.3*; TAAR1 antag conf: 65.6*; Ga16 nonsel ag: 14.5*; TAAR1 ag counter: 11.2

Results for CCN1C(=O)c2cccc3c(S(=O)(=O)N(C(=O)c4cccnc4)c4ccc(OC)cc4)ccc1c23 ?
TAAR1 ag: 14.4; TAAR1 antag: 67.5*; OXTR ag: 2.1; V1R ag counter: 1.2; OXTR potentiator: -9.9; TAAR1 nonsel count: 31.3*; TAAR1 antag conf: 54.4*; Ga16 nonsel ag: 7.8; TAAR1 ag counter: 9.0

Results for COc1ccc(C(=O)Nc2nc(CC(=O)NCCc3ccccc3OC)cs2)cc1 ?
TAAR1 ag: 11.2; TAAR1 antag: 57.4*; OXTR ag: -1.9; V1R ag counter: -0.3; OXTR potentiator: -10.4; TAAR1 nonsel count: 26.8*; TAAR1 antag conf: 43.7; Ga16 nonsel ag: 6.8; TAAR1 ag counter: 5.4

How did O=C1c2ccccc2C(c2nnnn2Cc2ccccc2)N1CCc1ccccc1F (stereo unspecified) do in these assays?
TAAR1 ag: 16.5; TAAR1 antag: 67.6*; TAAR1 nonsel count: 28.9*; TAAR1 antag conf: 50.9*; Ga16 nonsel ag: 8.6; TAAR1 ag counter: 8.8

How did CN(C)C(=O)CCc1ccc2c3c([nH]c2c1)[C@]1(C)[C@@H](C(=O)N2CCCCC2)C[C@H](CC(=O)NCCCn2ccnc2)C(=O)N1CC3 do in these assays?
TAAR1 ag: 2.3; TAAR1 antag: -13.9

Results for N#Cc1c(-c2ccc(Cl)cc2)ccnc1N1CCOCC1 ?
TAAR1 ag: 2.5; TAAR1 antag: -5.2; OXTR ag: -1.7; V1R ag counter: -0.9; OXTR potentiator: 0.1

What do the screens show for `COc1cc(/C=N/NC(=O)c2cc(-c3c(C)nn(-c4ccccc4)c3C)n[nH]2)ccc1O`?
TAAR1 ag: 6.7; TAAR1 antag: 54.2*; OXTR ag: -0.2; V1R ag counter: 1.5; OXTR potentiator: -6.8; TAAR1 nonsel count: 27.5*; TAAR1 antag conf: 40.8; Ga16 nonsel ag: 6.2; TAAR1 ag counter: 5.6

What do the screens show for `CCOc1ccc(CN(C)C(=O)CNC(=O)c2cc(OC)c(OC)c(OC)c2)cc1`?
TAAR1 ag: -0.1; TAAR1 antag: -10.3; OXTR ag: -1.2; V1R ag counter: 1.2; OXTR potentiator: -2.0

Results for COCCCNC(=O)c1oc2ccc(S(=O)(=O)N3CCOCC3)cc2c1C ?
TAAR1 ag: 6.8; TAAR1 antag: 5.7; OXTR ag: -0.4; V1R ag counter: 0.5; OXTR potentiator: -0.4

How did O=C(N/N=C/C=C/c1ccccc1[N+](=O)[O-])c1cc(-c2cccnc2)nc2ccccc12 do in these assays?
TAAR1 ag: 10.9; TAAR1 antag: 59.1*; OXTR ag: -0.7; V1R ag counter: -0.3; OXTR potentiator: -13.8; TAAR1 nonsel count: 32.8*; TAAR1 antag conf: 42.6; Ga16 nonsel ag: 4.2; TAAR1 ag counter: -1.3

How did CC1=NOC(=O)/C1=C\c1ccc(-c2ccc(Cl)cc2Cl)o1 do in these assays?
TAAR1 ag: 14.1; TAAR1 antag: 52.5*; TAAR1 nonsel count: 79.2*; TAAR1 antag conf: 71.8*; Ga16 nonsel ag: 28.6*; TAAR1 ag counter: 25.4

What do the screens show for `Cc1ccccc1C(C(=O)NCc1ccccc1)N(Cc1ccco1)C(=O)c1ccccn1` (stereo unspecified)?
TAAR1 ag: 21.3; TAAR1 antag: 50.0*; OXTR ag: -1.1; V1R ag counter: 1.6; OXTR potentiator: -17.0; TAAR1 nonsel count: 27.3*; TAAR1 antag conf: 46.4; Ga16 nonsel ag: 8.3; TAAR1 ag counter: 11.7

Results for CCCCN1C(=O)C(=O)NC[C@H]1Cc1cccc2ccccc12 ?
TAAR1 ag: -1.0; TAAR1 antag: -8.8

What do the screens show for `COc1ccc(-c2cc(C(=O)Nc3ccccc3N3CCOCC3)c3ccccc3n2)cc1OC`?
TAAR1 ag: 5.6; TAAR1 antag: 59.3*; OXTR ag: -2.7; V1R ag counter: -1.8; OXTR potentiator: -14.3; TAAR1 nonsel count: 23.6*; TAAR1 antag conf: 45.3; Ga16 nonsel ag: 5.7; TAAR1 ag counter: 3.2

What do the screens show for `COc1cc(-c2cc(C(=O)Nc3ccncc3)c3ccccc3n2)cc(OC)c1OC`?
TAAR1 ag: 23.4; TAAR1 antag: 61.1*; OXTR ag: 1.5; V1R ag counter: 1.5; OXTR potentiator: -4.1; TAAR1 nonsel count: 27.9*; TAAR1 antag conf: 48.5; Ga16 nonsel ag: 7.8; TAAR1 ag counter: 6.4

Results for C=CCC[C@@H](Cc1ccc(F)cc1)C(=O)OC[C@@H]1CCCN1C(=O)[C@H](CC=C)CC(=O)N[C@H](CO)Cc1ccccc1 ?
TAAR1 ag: 8.2; TAAR1 antag: 10.7; OXTR ag: -1.5; V1R ag counter: 2.7; OXTR potentiator: -7.8

Results for COC(=O)c1ccc(COc2ccc(-c3nnn(CC(N)=O)n3)cc2)cc1 ?
TAAR1 ag: 2.7; TAAR1 antag: -4.2; OXTR ag: 1.0; V1R ag counter: 0.4; OXTR potentiator: -2.2

How did COC(=O)c1cccc(NC(=O)c2ccc(S(=O)(=O)N(C)c3ccccc3OC)cc2)c1 do in these assays?
TAAR1 ag: 12.8; TAAR1 antag: 70.1*; TAAR1 nonsel count: 32.2*; TAAR1 antag conf: 41.0; Ga16 nonsel ag: 7.2; TAAR1 ag counter: 5.4

Results for CC(C)(O)c1cc2ccc(C#CCCN3C(=O)c4ccccc4C3=O)cc2c(=O)o1 ?
TAAR1 ag: 15.0; TAAR1 antag: 62.4*; OXTR ag: 2.6; V1R ag counter: 9.5; OXTR potentiator: -9.8; TAAR1 nonsel count: 25.9*; TAAR1 antag conf: 54.9*; Ga16 nonsel ag: 8.7; TAAR1 ag counter: 3.4

Results for Cn1c(/C(C#N)=C(\O)c2ccc([N+](=O)[O-])cc2)nc2ccccc21 ?
TAAR1 ag: 5.2; TAAR1 antag: 8.3; OXTR ag: 0.8; V1R ag counter: 0.9; OXTR potentiator: -0.9

What do the screens show for `O=C(N/N=C/c1ccccn1)c1cccc(S(=O)(=O)N2CCCC2)c1`?
TAAR1 ag: 1.8; TAAR1 antag: -30.9; OXTR ag: -0.4; V1R ag counter: 0.8; OXTR potentiator: 1.3
